According to ChEMBL document CHEMBL1145492, “Comparison of the phosphorylation of 4'-ethynyl 2',3'-dihydro-3'-deoxythymidine with that of other anti-human immunodeficiency virus thymidine analogs” (Antimicrob Agents Chemother, 2007):

How the values were obtained:
[1] = substrate: Cc1cn([C@H]2C=C[C@@H](COP(=O)(O)O)O2)c(=O)[nH]c1=O; assay: (§1) Activity for human recombinant TMP kinase
In short: (§2)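 Substrate ranges were TMP 6.25–100 μM and analog MPs 6.25–250 μM. Reactions were stopped at various times with TCA and neutralized with trioctylamine/trichlorotrifluoroethane. Km and kcat came from Lineweaver-Burk plots. Relative efficiency is kcat/Km with D4TMP as 100%. Mean ± SD of three experiments.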

[2] = substrate: Cc1cn([C@H]2C[C@H](N=[N+]=[N-])[C@@H](COP(=O)(O)O)O2)c(=O)[nH]c1=O; assay: as §1; in short: as §2
[3] = substrate: Cc1cn([C@H]2C[C@H](O)[C@@H](COP(=O)(O)O)O2)c(=O)[nH]c1=O; assay: as §1; in short: as §2

B1: Thymidylate kinase (Homo sapiens), P23919 (protein)
chain: MAARRGALIVLEGVDRAGKSTQSRKLVEALCAAGHRAELLRFPERSTEIGKLLSSYLQKKSDVEDHSVHLLFSANRWEQVPLIKEKLSQGVTLVVDRYAFSGVAFTGAKENFSLDWCKQPDVGLPKPDLVLFLQLQLADAAKRGAFGHERYENGAFQERALRCFHQLMKDTTLNWKMVDASKSIEAVHEDIRVLSEDAIRTATEKPLGELWK
B1 showed a Km [1] of 22 µM, a kcat [1] of 0.093 s⁻¹ and a Km [2] of 7.6 µM. The kcat [2] was 0.018 s⁻¹, the Km [3] was 8.3 µM and the kcat [3] was 1.8 s⁻¹.
